MrgX1 allo act: human MrgX1 positive allosteric modulation, primary screen; Q96LB2; MrgX1-HEK293, Fluo-4 calcium flux, FDSS; stronger effect = higher value; B-score at 10 µM; actives 0.63% (n = 310,000); AID 588675;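 active means plate-corrected calcium response at least 3 library SD above typical, normal starting fluorescence, not activating the receptor alone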;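 further: compound read alongside a low EC10 to EC30 dose of BAM8-22 agonist; peak minus trough fluorescence over baseline measured at the second addition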
Target sequence (Q96LB2 whole entry, looked up): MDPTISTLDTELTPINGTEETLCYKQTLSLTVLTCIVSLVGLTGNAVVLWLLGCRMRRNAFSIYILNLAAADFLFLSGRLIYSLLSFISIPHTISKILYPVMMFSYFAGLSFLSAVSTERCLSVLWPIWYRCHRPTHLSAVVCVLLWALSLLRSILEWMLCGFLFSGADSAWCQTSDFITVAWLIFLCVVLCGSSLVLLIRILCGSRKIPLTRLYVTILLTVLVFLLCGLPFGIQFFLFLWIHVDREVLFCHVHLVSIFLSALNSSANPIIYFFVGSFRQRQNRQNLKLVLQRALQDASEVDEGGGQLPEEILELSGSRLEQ
RGS4 inh: human RGS4 inhibition; B-score at 10 µM; actives 0.45% (n = 310,000); HEK293 M3R/RGS4 inducible, Fluo-4 calcium flux; stronger effect = higher value; triggered by carbachol at its EC20; AID 463165;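 active means B-score, a plate-corrected calcium signal, over three deviations above library mean, with baseline fluorescence within five deviations of library mean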;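 further: RGS4 expression induced by doxycycline in cells with stable M3 receptor; B-score is computed from the integrated fluorescence ratio over baseline after carbachol; higher B-score means a larger calcium signal and so more RGS4 inhibition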
Target sequence (P49798 whole entry, looked up): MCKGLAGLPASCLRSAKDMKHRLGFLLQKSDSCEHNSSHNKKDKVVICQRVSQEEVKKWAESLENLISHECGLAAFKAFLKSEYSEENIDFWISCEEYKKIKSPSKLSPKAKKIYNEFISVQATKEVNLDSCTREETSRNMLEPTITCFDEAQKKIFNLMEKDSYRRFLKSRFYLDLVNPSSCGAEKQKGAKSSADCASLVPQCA
MrgX1 antag: antagonists of human MrgX1 receptor; actives 1.3% (n = 310,000); B-score at 10 µM; MRGX1-HEK293 calcium flux, Fluo-4, BAM8-22 antagonism; stronger effect = lower value; AID 588676;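 active means calcium-response B-score plate-corrected more than 3 library SD below zero, starting fluorescence within 5 deviations, no agonist response on first addition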;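 further: peak minus trough fluorescence over baseline after final BAM8-22 challenge near maximal dose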
MrgX1 ag: human MrgX1 receptor agonism, primary screen; Q96LB2; MrgX1-HEK293 cells, Fluo-4 calcium fluorescence, agonist mode; stronger effect = higher value; B-score at 10 µM; actives 0.44% (n = 310,000); AID 588627;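 active means calcium response B-score plate-corrected fluorescence ratio at least 3 library SD, with starting fluorescence B-score inside 5 SD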
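Material – MrgX1-expressing HEK293 cells · Input – 15,000 cells seeded per well · Dosing – compound as first of three additions · Times – overnight seeding, then 1 h dark dye loading · Measured by – kinetic Fluo-4 NW fluorescence of intracellular calcium · Read-out – B-scored fluorescence response ratio · Benchmarks – positive and negative control wells on each plate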
RGS4 pot: RGS4 potentiation or activation; HEK293 M3R/inducible RGS4, carbachol calcium flux Fluo4; stronger effect = lower value; AID 463111; B-score at 10 µM; actives 0.92% (n = 310,000);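 active means B-score of the integrated calcium signal more than 4 SD below the library mean, with starting fluorescence not abnormally high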;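 further: negative B-score means reduced calcium response which marks RGS4 activation or potentiation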
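Also added: carbachol at ECmax as muscarinic agonist stimulus; Assay system: HEK293 cells with stable M3R and inducible RGS4; Timing: overnight RGS4 induction, 30 min dye load 37 °C, 20 min compound RT; Measured by: Fluo4-AM (2 µM) calcium-flux fluorescence, kinetic read.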
The depositor's hits bear a star; i = inactive; . = not tested or not shown. Most compounds without a hit are left out; they make up all but 3.5% or so of the library.

SMILES | MrgX1 allo act | RGS4 inh | MrgX1 antag | MrgX1 ag | RGS4 pot
CCOc1cc2[nH]c(=O)n(CCCC(=O)N(C)Cc3ccccc3)c(=O)c2cc1OCC | 7.9* | i | i | i | i
Nc1ccc(C(=O)Nc2nccs2)cc1 | i | i | i | i | i
CCOc1cc2[nH]c(=O)n(CCCC(=O)NCc3ccco3)c(=O)c2cc1OCC | i | i | i | i | i
NC(=O)C1CCN(C2=C(Cl)C(=O)c3ccccc3C2=O)CC1 | i | i | i | 30* | i
Cc1c(N=Cc2cccnc2)c(=O)n(-c2ccccc2)n1C | i | i | i | i | i
NNc1nc(-c2ccccc2)nc(-c2ccccc2)c1Br | i | i | i | i | i
CC(=O)OCCCCCCCCCCC[N+]1(C)CCCCC1 | i | i | i | i | -8.9*
O=C(Cc1cnc2ncnn2c1)N1CCc2c([nH]c3ccccc23)C1c1ccccn1 (stereo unspecified) | i | i | i | i | i
O=C(COC(=O)C1CCN(S(=O)(=O)c2cccs2)CC1)Nc1ccc(F)cc1F | i | i | i | i | i
COC(=O)C1(c2ccccc2)NC(c2ccc(O)cc2)C2C(=O)N(c3ccc4c(c3)OCO4)C(=O)C21 (stereo unspecified) | i | i | i | i | i
C=CCOc1ccc(CNCCc2ccc(S(N)(=O)=O)cc2)cc1 | i | i | i | i | -7.4*
CCOc1ccc(S(=O)(=O)Nc2ccc(S(=O)(=O)N3CCCC3)cc2)cc1 | i | i | i | i | i
O=C(NN1C(=O)/C(=C\c2cccnc2)SC1=S)C(c1ccccc1)c1ccccc1 | i | i | i | i | -7.3*
NC1=NC(=O)/C(=C/c2ccc(-c3ccc(S(N)(=O)=O)cc3)o2)S1 | i | i | -4.7* | i | i
COc1ccccc1NC(=O)Nc1nc(CC(=O)N2CCN(c3ccccc3F)CC2)cs1 | i | i | i | i | -7.1*
Cc1cc(-c2nnc(CCC(=O)N(C)C(C)c3cccs3)o2)no1 (stereo unspecified) | i | i | i | i | i
COc1cc(/C=N/NC(N)=S)ccc1OCC(=O)Nc1ccc(C)cc1 | i | i | -5.5* | i | i
Cc1ccc(C)n1-c1ccc(C(=O)N/N=C/c2ccncc2)cc1 | 10* | i | i | i | i
CCCCn1c(=O)nc2n(-c3ccccc3C)c3ccccc3cc-2c1=O | i | i | i | i | -7.6*
Cc1cc(OCCn2ccnc2)cc(C)c1Cl | i | i | i | i | i
CCOC(=O)c1sc(S(C)=O)c2c1CCc1conc1-2 (stereo unspecified) | i | i | i | i | i
c1cnc(N2CC[N+]3(CCCC3)CC2)nc1 | i | i | i | i | -7.7*
COc1ccc(CN(C)C(=O)Cc2ccc(OC)c(S(=O)(=O)N3CCOCC3)c2)cc1 | i | i | i | i | i
NC(=O)CCN(C1CCCCC1)S(=O)(=O)c1cccc2nsnc12 | i | i | i | i | i
Cc1ccc(-n2c(SCC(=O)N3CCCC3)nc3c(c2=O)SCC3)cc1 | i | i | -4.9* | i | i
SMILES | MrgX1 allo act | RGS4 inh | MrgX1 antag | MrgX1 ag | RGS4 pot
C/C(=N\NC(=O)Cn1nc(C)c([N+](=O)[O-])c1C)c1ccco1 | i | i | -5.9* | i | i
Fc1ccc(-c2cn(-c3ccccc3)c3[n+]2CCS3)cc1 | i | i | i | i | i
CC(C)N(Cc1ccccc1)C(=S)Nc1ccccc1F | i | i | i | i | i
CN(C)c1ccc(C(C(=O)NC2CCCC2)N(Cc2cccnc2)C(=O)c2snc(C(N)=O)c2N)cc1 (stereo unspecified) | i | i | -6.4* | i | i
CC1(C)Cc2cccc(Oc3cc(NN4CCCCC4)c([N+](=O)[O-])cc3[N+](=O)[O-])c2O1 | i | i | i | i | i
CC1(C)CC(NC(=O)c2cccc(Cl)c2)CC(C)(C)N1 | i | i | i | i | i
Cn1c(=O)c2nc3ccccc3nc2n(C)c1=O | i | i | i | i | -7.5*
COc1ccccc1NC(=O)C(C)N1C(=O)c2ccccc2C1=O (stereo unspecified) | i | i | i | i | i
CSc1nnc2c(n1)[nH]c1c(C)cccc12 | i | i | -4.7* | i | i
CN(C)CCCNc1c2ccccc2nc2ccccc12 | i | i | i | i | i
CCCOC(=O)CCCCC1SCC(NC(=O)OC)C1NC(=O)OC (stereo unspecified) | i | i | -8.1* | i | i
CCCSc1cc(N2CCN(C)CC2)nc(-c2ccc(OC)cc2)n1 | i | i | i | i | i
COc1ccc([N+](=O)[O-])cc1NC(=O)CSc1nc(C)c(C)c(C)n1 | i | i | -4.5* | i | i
CC(=O)Nc1ccc(NC(=O)CSc2nnc(NC(=O)C3CC(=O)N(c4ccc(F)cc4)C3)s2)cc1 (stereo unspecified) | i | i | i | i | i
COc1ccccc1NC(=O)/C(C#N)=C/c1cc([N+](=O)[O-])ccc1N1CCCC1 | i | i | -6.6* | i | i
COc1cc2c(cc1NC(=O)CSc1ccc(C)cc1)oc1ccccc12 | i | i | i | i | i
CCOc1ccc(NC(=O)CSc2nnc(Cc3cccn3C)n2-c2ccc(OC)cc2)cc1 | i | i | -5.7* | i | i
CCOC(=O)/C(=N/Nc1ccc(C)cc1)S(=O)(=O)c1ccc(Cl)cc1 | i | i | i | i | -8*
COc1cc(OC)c(NC(=S)Nc2cc(Cl)cc(Cl)c2)cc1Cl | i | i | -4.7* | i | i
CC(C)n1nc(C(=O)Nc2nc3ccccc3[nH]2)c2ccccc2c1=O | i | i | i | i | -9.5*
COC(=O)CS(=O)(=O)c1ccsc1C(=O)Nc1ccc(F)c(F)c1 | i | i | i | i | i
COc1ccc(Cc2nc3ccc(C(=O)N(C)C(C)c4ccon4)cc3o2)cc1 (stereo unspecified) | i | i | i | i | i
Cc1ccc(CNC(=O)C2CCCN2S(=O)(=O)c2ccc(F)cc2)cc1 (stereo unspecified) | i | i | i | i | i
COc1ccc(Cc2noc(CN3CCN(C4CCc5ccccc5C4)CC3)n2)cc1OC (stereo unspecified) | i | i | i | i | i
COc1ccc(N=C2S/C(=C\c3ccc(Cl)c([N+](=O)[O-])c3)C(=O)N2CCN(C)C)cc1 | i | 13* | i | i | i

Screening results from PubChem BioAssay.
